Test results taken from ChEMBL document CHEMBL1926577, “Novel 1,3,4-heterodiazole analogues: synthesis and in-vitro antitumor activity” (2012).

Columns and labels:
Type in all cases: functional
CCRF-CEM = experiment: Growth inhibition of human CCRF-CEM cells at 10 uM after 48 hrs by coulter counter method; conditions: read-out: GI
How it was run: (§1)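 NCI 60-cell-line panel, single dose. Compound dissolved first in DMSO, then diluted in phosphate-buffered saline so that every final dilution held under 1% DMSO. Duplicate wells received cells at 6 × 10⁴ cells/ml. Controls held PBS/DMSO at the same dilution. Plates were incubated 48 h at 37 °C under 5% CO₂. Cells were then diluted 10-fold in saline and counted on a Coulter counter, with counts corrected for the dilution. Results are given as percent growth inhibition.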

HL-60(TB) = experiment: Growth inhibition of human HL-60(TB) cells at 10 uM after 48 hrs by coulter counter method; conditions: HL-60, 48 h, read-out: GI
How it was run: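 Single-dose screen on the NCI 60-line panel (leukemia subpanel). Compound is dissolved in DMSO and diluted in PBS, with final DMSO below 1%. Duplicate wells hold 6 × 10⁴ cells/ml at 37 °C, 5% CO₂, for 48 h. Cells are counted by Coulter counter after 10-fold saline dilution. Read-out is percent growth versus PBS/DMSO controls, expressed as % growth inhibition.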

K562 = experiment: Growth inhibition of human K562 cells at 10 uM after 48 hrs by coulter counter method; conditions: K562, 48 h, read-out: GI; how it was run: as §1
MOLT-4 = experiment: Growth inhibition of human MOLT4 cells at 10 uM after 48 hrs by coulter counter method; conditions: MOLT-4, 48 h, read-out: GI; how it was run: as §1
RPMI-8226 = experiment: Growth inhibition of human RPMI8226 cells at 10 uM after 48 hrs by coulter counter method; conditions: RPMI-8226, 48 h, read-out: GI; how it was run: as §1
SR = experiment: Growth inhibition of human SR cells at 10 uM after 48 hrs by coulter counter method; conditions: read-out: GI; how it was run: as §1
A549 = experiment: Growth inhibition of human A549 cells at 10 uM after 48 hrs by coulter counter method; conditions: A549, 48 h, read-out: GI; how it was run: as §1
EKVX = experiment: Growth inhibition of human EKVX cells at 10 uM after 48 hrs by coulter counter method; conditions: read-out: GI; how it was run: as §1
NCI-H226 = experiment: Growth inhibition of human NCI-H226 cells at 10 uM after 48 hrs by coulter counter method; conditions: NCI-H226, 48 h, read-out: GI; how it was run: as §1
NCI-H23 = experiment: Growth inhibition of human NCI-H23 cells at 10 uM after 48 hrs by coulter counter method; conditions: NCI-H23, 48 h, read-out: GI; how it was run: as §1
NCI-H322M = experiment: Growth inhibition of human NCI-H322M cells at 10 uM after 48 hrs by coulter counter method; conditions: read-out: GI; how it was run: as §1
NCI-H522 = experiment: Growth inhibition of human NCI-H522 cells at 10 uM after 48 hrs by coulter counter method; conditions: NCI-H522, 48 h, read-out: GI; how it was run: as §1
HCT-116 = experiment: Growth inhibition of human HCT116 cells at 10 uM after 48 hrs by coulter counter method; conditions: HCT-116, 48 h, read-out: GI; how it was run: as §1
HCT-15 = experiment: Growth inhibition of human HCT15 cells at 10 uM after 48 hrs by coulter counter method; conditions: HCT-15, 48 h, read-out: GI; how it was run: as §1
HT-29 = experiment: Growth inhibition of human HT-29 cells at 10 uM after 48 hrs by coulter counter method; conditions: HT-29, 48 h, read-out: GI; how it was run: as §1
KM12 = experiment: Growth inhibition of human KM12 cells at 10 uM after 48 hrs by coulter counter method; conditions: KM12, 48 h, read-out: GI; how it was run: as §1
SF-268 = experiment: Growth inhibition of human SF268 cells at 10 uM after 48 hrs by coulter counter method; conditions: SF-268, 48 h, read-out: GI; how it was run: as §1
SF-295 = experiment: Growth inhibition of human SF295 cells at 10 uM after 48 hrs by coulter counter method; conditions: SF-295, 48 h, read-out: GI; how it was run: as §1
SNB-19 = experiment: Growth inhibition of human SNB19 cells at 10 uM after 48 hrs by coulter counter method; conditions: SNB-19, 48 h, read-out: GI; how it was run: as §1
SNB-75 = experiment: Growth inhibition of human SNB75 cells at 10 uM after 48 hrs by coulter counter method; conditions: SNB-75, 48 h, read-out: GI; how it was run: as §1
U-251 = experiment: Growth inhibition of human U251 cells at 10 uM after 48 hrs by coulter counter method; conditions: U-251, 48 h, read-out: GI; how it was run: as §1
LOX IMVI = experiment: Growth inhibition of human LOXIMVI cells at 10 uM after 48 hrs by coulter counter method; conditions: read-out: GI; how it was run: as §1
Malme-3M = experiment: Growth inhibition of human MALME-3M cells at 10 uM after 48 hrs by coulter counter method; conditions: read-out: GI; how it was run: as §1
M14 = experiment: Growth inhibition of human M14 cells at 10 uM after 48 hrs by coulter counter method; conditions: M14, 48 h, read-out: GI; how it was run: as §1
MDA-MB-435 = experiment: Growth inhibition of human MDA-MB-435 cells at 10 uM after 48 hrs by coulter counter method; conditions: MDA-MB-435, 48 h, read-out: GI; how it was run: as §1
SK-MEL-2 = experiment: Growth inhibition of human SK-MEL-2 cells at 10 uM after 48 hrs by coulter counter method; conditions: SK-MEL-2, 48 h, read-out: GI; how it was run: as §1
SK-MEL-28 = experiment: Growth inhibition of human SK-MEL-28 cells at 10 uM after 48 hrs by coulter counter method; conditions: SK-MEL-28, 48 h, read-out: GI; how it was run: as §1
SK-MEL-5 = experiment: Growth inhibition of human SK-MEL-5 cells at 10 uM after 48 hrs by coulter counter method; conditions: SK-MEL-5, 48 h, read-out: GI; how it was run: as §1
UACC-257 = experiment: Growth inhibition of human UACC257 cells at 10 uM after 48 hrs by coulter counter method; conditions: UACC-257, 48 h, read-out: GI; how it was run: as §1
UACC-62 = experiment: Growth inhibition of human UACC62 cells at 10 uM after 48 hrs by coulter counter method; conditions: UACC-62, 48 h, read-out: GI; how it was run: as §1
IGROV-1 = experiment: Growth inhibition of human IGROV1 cells at 10 uM after 48 hrs by coulter counter method; conditions: IGROV-1, 48 h, read-out: GI; how it was run: as §1
OVCAR-8 = experiment: Growth inhibition of human OVCAR8 cells at 10 uM after 48 hrs by coulter counter method; conditions: OVCAR-8, 48 h, read-out: GI; how it was run: as §1
NCI/ADR-RES = experiment: Growth inhibition of human NCI/ADR-RES cells at 10 uM after 48 hrs by coulter counter method; conditions: read-out: GI; how it was run: as §1
786-0 = experiment: Growth inhibition of human 786-0 cells at 10 uM after 48 hrs by coulter counter method; conditions: 786-0, 48 h, read-out: GI; how it was run: as §1
A498 = experiment: Growth inhibition of human A498 cells at 10 uM after 48 hrs by coulter counter method; conditions: A498, 48 h, read-out: GI; how it was run: as §1
ACHN = experiment: Growth inhibition of human ACHN cells at 10 uM after 48 hrs by coulter counter method; conditions: read-out: GI; how it was run: as §1
CAKI-1 = experiment: Growth inhibition of human Caki1 cells at 10 uM after 48 hrs by coulter counter method; conditions: CAKI-1, 48 h, read-out: GI; how it was run: as §1
SN12C = experiment: Growth inhibition of human SN12C cells at 10 uM after 48 hrs by coulter counter method; conditions: read-out: GI; how it was run: as §1
TK-10 = experiment: Growth inhibition of human TK10 cells at 10 uM after 48 hrs by coulter counter method; conditions: TK-10, 48 h, read-out: GI; how it was run: as §1
UO-31 = experiment: Growth inhibition of human UO31 cells at 10 uM after 48 hrs by coulter counter method; conditions: UO-31, 48 h, read-out: GI; how it was run: as §1
PC-3 = experiment: Growth inhibition of human PC3 cells at 10 uM after 48 hrs by coulter counter method; conditions: PC-3, 48 h, read-out: GI; how it was run: as §1
MCF7 = experiment: Growth inhibition of human MCF7 cells at 10 uM after 48 hrs by coulter counter method; conditions: MCF7, 48 h, read-out: GI; how it was run: as §1
BT-549 = experiment: Growth inhibition of human BT549 cells at 10 uM after 48 hrs by coulter counter method; conditions: BT-549, 48 h, read-out: GI; how it was run: as §1
T47D = experiment: Growth inhibition of human T47D cells at 10 uM after 48 hrs by coulter counter method; conditions: read-out: GI; how it was run: as §1
MDA-MB-468 = experiment: Growth inhibition of human MDA-MB-468 cells at 10 uM after 48 hrs by coulter counter method; conditions: MDA-MB-468, 48 h, read-out: GI; how it was run: as §1

## NC1=CC(N)=NC2OC(c3ccccc3)=NN12 (stereo not given)
CCRF-CEM
  inhibition of growth at 10 µM: < 10%
HL-60(TB)
  inhibition of growth at 10 µM: 15.6%
K562
  inhibition of growth at 10 µM: < 10%
MOLT-4
  inhibition of growth at 10 µM: 10.4%
RPMI-8226
  inhibition of growth at 10 µM: < 10%
SR
  inhibition of growth at 10 µM: 10.4%
A549
  inhibition of growth at 10 µM: < 10%
EKVX
  inhibition of growth at 10 µM: < 10%
NCI-H226
  inhibition of growth at 10 µM: < 10%
NCI-H23
  inhibition of growth at 10 µM: < 10%
NCI-H322M
  inhibition of growth at 10 µM: < 10%
NCI-H522
  inhibition of growth at 10 µM: < 10%
HCT-116
  inhibition of growth at 10 µM: < 10%
HCT-15
  inhibition of growth at 10 µM: < 10%
HT-29
  inhibition of growth at 10 µM: < 10%
KM12
  inhibition of growth at 10 µM: < 10%
SF-268
  inhibition of growth at 10 µM: < 10%
SF-295
  inhibition of growth at 10 µM: 15.6%
SNB-19
  inhibition of growth at 10 µM: < 10%
SNB-75
  inhibition of growth at 10 µM: < 10%
U-251
  inhibition of growth at 10 µM: < 10%
LOX IMVI
  inhibition of growth at 10 µM: < 10%
Malme-3M
  inhibition of growth at 10 µM: < 10%
M14
  inhibition of growth at 10 µM: < 10%
MDA-MB-435
  inhibition of growth at 10 µM: < 10%
SK-MEL-2
  inhibition of growth at 10 µM: < 10%
SK-MEL-28
  inhibition of growth at 10 µM: < 10%
SK-MEL-5
  inhibition of growth at 10 µM: < 10%
UACC-257
  inhibition of growth at 10 µM: < 10%
UACC-62
  inhibition of growth at 10 µM: < 10%
IGROV-1
  inhibition of growth at 10 µM: < 10%
OVCAR-8
  inhibition of growth at 10 µM: < 10%
NCI/ADR-RES
  inhibition of growth at 10 µM: < 10%
786-0
  inhibition of growth at 10 µM: < 10%
A498
  inhibition of growth at 10 µM: < 10%
ACHN
  inhibition of growth at 10 µM: < 10%
CAKI-1
  inhibition of growth at 10 µM: < 10%
SN12C
  inhibition of growth at 10 µM: < 10%
TK-10
  inhibition of growth at 10 µM: < 10%
UO-31
  inhibition of growth at 10 µM: 27%
PC-3
  inhibition of growth at 10 µM: < 10%
MCF7
  inhibition of growth at 10 µM: < 10%
BT-549
  inhibition of growth at 10 µM: < 10%
T47D
  inhibition of growth at 10 µM: < 10%
MDA-MB-468
  inhibition of growth at 10 µM: < 10%
